The record followed here is ChEMBL document CHEMBL5696442, “Discovery of type II inhibitors of TGFβ-activated kinase 1 (TAK1) and mitogen-activated protein kinase kinase kinase kinase 2 (MAP4K2)” (J Med Chem, 2015).

Each structure is given as a SMILES string.

Assay [1] has as its target Serine/threonine-protein kinase WNK4 (Homo sapiens) (UniProt Q96J92). In words: Inhibition of Wnk4 ACT labeling site in human A-375 cells at 0.5 uM by KiNativ Profiling analysis relative to control. In kind it is cell-based.
In assay [2] the target is Phosphatidylinositol 4-kinase beta (Homo sapiens) (UniProt Q9UBF8). In words: Inhibition of PI4KB ATP labeling site harbouring VPHTQAVVLNSKDK in human A-375 cells at 5 uM by KiNativ Profiling analysis relative to control. In kind it is cell-based.
Assay [3] addresses MAP/microtubule affinity-regulating kinase 3 (Homo sapiens) (UniProt P27448). Description: Inhibition of MARK3 Lys1 labeling site in human A-375 cells at 5 uM by KiNativ Profiling analysis relative to control. In kind it is cell-based.
Assay [4] concerns the target Dual specificity mitogen-activated protein kinase kinase 2 (Homo sapiens) (UniProt P36507). Description: Inhibition of MAP2K2 Lys1 labeling site in human A-375 cells at 0.5 uM by KiNativ Profiling analysis relative to control. In kind it is cell-based.
For assay [5], the target named is Serine/threonine-protein kinase 38 (Homo sapiens) (UniProt Q15208). Description: Inhibition of NDR1 Lys2 labeling site in human A-375 cells at 0.5 uM by KiNativ Profiling analysis relative to control. In kind it is cell-based.
Assay [6] deals with Serine/threonine-protein kinase WNK2 (Homo sapiens) (UniProt Q9Y3S1). Description: Inhibition of Wnk2 ATP Loop labeling site in human A-375 cells at 0.5 uM by KiNativ Profiling analysis relative to control. In kind it is cell-based.
Assay [7] concerns the target Serine/threonine-protein kinase MARK2 (Homo sapiens) (UniProt Q7KZI7). In words: Inhibition of MARK2 Lys2 labeling site harbouring FIVHRDLKAENLLLDADMNIK in human A-375 cells at 5 uM by KiNativ Profiling analysis relative to control. In kind it is cell-based.
Assay [8] has as its target Casein kinase II subunit alpha (Homo sapiens) (UniProt P68400). Description: Inhibition of CK2a1 Protein Kinase Domain in human A-375 cells at 0.05 uM by KiNativ Profiling analysis relative to control. In kind it is cell-based.
Assay [9] deals with Tyrosine-protein kinase JAK1 (Homo sapiens) (UniProt P23458). In words: Inhibition of JAK1 in human A-375 cells at 0.5 uM by KiNativ Profiling analysis relative to control. In kind it is cell-based.
For assay [10], the target named is Mitogen-activated protein kinase kinase kinase 20 (Homo sapiens, UniProt Q9NYL2). In words: Inhibition of ZAK Lys1 labeling site in human A-375 cells at 0.05 uM by KiNativ Profiling analysis relative to control. In kind it is cell-based.
A short description of assay [11]: Inhibition of p70S6K Lys2 labeling site in human A-375 cells at 5 uM by KiNativ Profiling analysis relative to control. The conditions noted are these: condition cancer.
Assay [12] is described as follows: Inhibition of p70S6K Lys2 labeling site in human A-375 cells at 0.05 uM by KiNativ Profiling analysis relative to control. The conditions noted are these: condition cancer.
Assay [13] has as its target T1, Serine/threonine-protein kinase NLK (Homo sapiens) (UniProt Q9UBE8).
T1 sequence (whole entry): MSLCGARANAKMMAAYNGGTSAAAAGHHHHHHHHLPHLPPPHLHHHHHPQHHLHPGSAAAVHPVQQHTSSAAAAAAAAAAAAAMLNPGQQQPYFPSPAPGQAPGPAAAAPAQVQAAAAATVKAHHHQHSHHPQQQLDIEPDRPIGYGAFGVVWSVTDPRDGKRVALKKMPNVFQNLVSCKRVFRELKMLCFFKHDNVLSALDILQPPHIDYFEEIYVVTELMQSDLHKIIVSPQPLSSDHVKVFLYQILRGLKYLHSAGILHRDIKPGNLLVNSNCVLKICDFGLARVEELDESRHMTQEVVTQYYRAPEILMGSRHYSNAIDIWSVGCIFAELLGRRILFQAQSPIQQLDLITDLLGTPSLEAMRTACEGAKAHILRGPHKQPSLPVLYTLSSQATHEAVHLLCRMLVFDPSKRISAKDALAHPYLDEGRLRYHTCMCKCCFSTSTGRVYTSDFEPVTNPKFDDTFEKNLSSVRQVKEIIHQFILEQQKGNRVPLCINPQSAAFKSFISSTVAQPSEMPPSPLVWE
In words: Inhibition of NLK Lys2 labeling site in human A-375 cells at 5 uM by KiNativ Profiling analysis relative to control. In kind it is cell-based.

Assay [14] has as its target Serine/threonine-protein kinase WNK4 (Homo sapiens) (UniProt Q96J92). In words: Inhibition of Wnk4 ACT labeling site in human A-375 cells at 5 uM by KiNativ Profiling analysis relative to control. In kind it is cell-based.
Assay [15] has as its target Cyclin-dependent kinase 11B (Homo sapiens) (UniProt P21127). Description: Inhibition of PITSLRE Lys2 labeling site in human A-375 cells at 0.5 uM by KiNativ Profiling analysis relative to control. In kind it is cell-based.
Assay [16] deals with Aurora kinase B (Homo sapiens) (UniProt Q96GD4). Description: Inhibition of AurB ATP Loop labeling site in human A-375 cells at 0.5 uM by KiNativ Profiling analysis relative to control. In kind it is cell-based. In short, it runs like this:
(§1)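 Live A375 melanoma cells were treated with compound at 5 or 0.5 μM, then lysed. The lysates were labeled with a lysine-reactive ATP or ADP-biotin probe. Kinase protection from probe labeling was measured by KiNativ.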

For assay [17], the target named is Ribosomal protein S6 kinase alpha-3 (Homo sapiens) (UniProt P51812). Description: Inhibition of RSK2 domain2 Protein Kinase Domain in human A-375 cells at 0.5 uM by KiNativ Profiling analysis relative to control. In kind it is cell-based. The method in brief:
(§2)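 Live A375 melanoma cells treated with compound at 5 or 0.5 μM, then lysed. Lysate kinases were labeled with a lysine-reactive ATP or ADP-biotin probe. Inhibition was read as protection of labeling sites from the probe.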

For assay [18], the target named is RAC-gamma serine/threonine-protein kinase (Homo sapiens) (UniProt Q9Y243). Description: Inhibition of AKT3 ATP Loop labeling site in human A-375 cells at 0.5 uM by KiNativ Profiling analysis relative to control. In kind it is cell-based. The method in brief:
as §1

Assay [19] in a line: Inhibition of p70S6K ATP Loop labeling site harbouring GGYGKVFQVR in human A-375 cells at 0.05 uM by KiNativ Profiling analysis relative to control. The following applies: condition cancer.
In assay [20] the target is Dual specificity mitogen-activated protein kinase kinase 1 (Homo sapiens) (UniProt Q02750). In words: Inhibition of MAP2K1 Lys2 labeling site harbouring IMHRDVKPSNILVNSR in human A-375 cells at 0.05 uM by KiNativ Profiling analysis relative to control. In kind it is cell-based.
The target of assay [21] is Ribosomal protein S6 kinase alpha-2 (Homo sapiens) (UniProt Q15349). In words: Inhibition of RSK3 Protein Kinase Domain in human A-375 cells at 5 uM by KiNativ Profiling analysis relative to control. In kind it is cell-based. In short, it runs like this: as §2

Serine/threonine-protein kinase WNK4 (Homo sapiens), sequence (Q96J92 whole entry): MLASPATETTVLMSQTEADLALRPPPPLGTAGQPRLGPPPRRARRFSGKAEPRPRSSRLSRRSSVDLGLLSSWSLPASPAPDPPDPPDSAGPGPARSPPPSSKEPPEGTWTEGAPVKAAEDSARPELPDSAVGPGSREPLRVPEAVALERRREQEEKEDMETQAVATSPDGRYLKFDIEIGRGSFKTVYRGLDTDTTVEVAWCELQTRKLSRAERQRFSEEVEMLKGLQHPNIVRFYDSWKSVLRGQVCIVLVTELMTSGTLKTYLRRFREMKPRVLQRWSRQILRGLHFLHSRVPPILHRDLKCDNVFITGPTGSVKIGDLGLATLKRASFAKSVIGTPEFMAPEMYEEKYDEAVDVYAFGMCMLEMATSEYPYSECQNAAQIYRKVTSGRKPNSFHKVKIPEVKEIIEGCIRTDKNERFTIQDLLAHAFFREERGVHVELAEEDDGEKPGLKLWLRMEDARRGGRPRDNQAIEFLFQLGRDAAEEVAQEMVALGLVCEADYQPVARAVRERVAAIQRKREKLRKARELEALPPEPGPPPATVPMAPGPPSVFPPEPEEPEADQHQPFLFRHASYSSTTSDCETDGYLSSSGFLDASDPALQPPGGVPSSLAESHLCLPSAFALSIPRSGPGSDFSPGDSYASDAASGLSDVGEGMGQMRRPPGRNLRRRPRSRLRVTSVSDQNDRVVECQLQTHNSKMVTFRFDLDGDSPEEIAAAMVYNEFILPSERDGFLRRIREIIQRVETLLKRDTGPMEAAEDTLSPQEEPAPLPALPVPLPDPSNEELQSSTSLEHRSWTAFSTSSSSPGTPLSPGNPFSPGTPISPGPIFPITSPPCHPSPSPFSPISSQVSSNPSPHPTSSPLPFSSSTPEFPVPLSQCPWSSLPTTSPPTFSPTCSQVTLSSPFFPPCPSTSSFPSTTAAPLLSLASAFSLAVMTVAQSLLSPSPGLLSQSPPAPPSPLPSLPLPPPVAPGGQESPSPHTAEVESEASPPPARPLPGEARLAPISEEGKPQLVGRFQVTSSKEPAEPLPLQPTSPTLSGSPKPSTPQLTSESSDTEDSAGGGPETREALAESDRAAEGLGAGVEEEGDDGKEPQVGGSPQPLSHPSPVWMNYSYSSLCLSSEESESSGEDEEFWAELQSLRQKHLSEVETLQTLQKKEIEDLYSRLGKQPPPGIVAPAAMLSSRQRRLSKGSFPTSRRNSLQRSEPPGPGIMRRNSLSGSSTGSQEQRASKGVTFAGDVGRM
Ribosomal protein S6 kinase alpha-3 (Homo sapiens), sequence (P51812 whole entry, the tested form may be a part): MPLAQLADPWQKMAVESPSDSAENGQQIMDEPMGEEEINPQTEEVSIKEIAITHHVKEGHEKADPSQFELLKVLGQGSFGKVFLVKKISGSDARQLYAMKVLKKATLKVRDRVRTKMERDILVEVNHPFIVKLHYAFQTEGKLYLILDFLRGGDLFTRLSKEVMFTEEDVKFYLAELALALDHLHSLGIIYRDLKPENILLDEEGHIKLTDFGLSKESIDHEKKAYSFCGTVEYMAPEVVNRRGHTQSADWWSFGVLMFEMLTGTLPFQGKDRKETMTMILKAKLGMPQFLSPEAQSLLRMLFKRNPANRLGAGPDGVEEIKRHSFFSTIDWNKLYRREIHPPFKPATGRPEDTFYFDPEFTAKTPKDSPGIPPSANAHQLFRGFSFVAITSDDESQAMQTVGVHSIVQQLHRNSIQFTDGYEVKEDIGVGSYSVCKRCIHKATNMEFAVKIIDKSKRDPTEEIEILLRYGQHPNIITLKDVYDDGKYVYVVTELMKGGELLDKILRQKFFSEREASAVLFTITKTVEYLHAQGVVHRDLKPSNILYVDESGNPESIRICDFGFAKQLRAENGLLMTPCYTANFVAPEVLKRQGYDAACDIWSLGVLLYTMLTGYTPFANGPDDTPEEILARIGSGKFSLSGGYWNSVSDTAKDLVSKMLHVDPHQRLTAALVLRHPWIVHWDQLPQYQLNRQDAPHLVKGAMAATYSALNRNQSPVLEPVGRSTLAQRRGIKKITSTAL
Tyrosine-protein kinase JAK1 (Homo sapiens), sequence (P23458 whole entry): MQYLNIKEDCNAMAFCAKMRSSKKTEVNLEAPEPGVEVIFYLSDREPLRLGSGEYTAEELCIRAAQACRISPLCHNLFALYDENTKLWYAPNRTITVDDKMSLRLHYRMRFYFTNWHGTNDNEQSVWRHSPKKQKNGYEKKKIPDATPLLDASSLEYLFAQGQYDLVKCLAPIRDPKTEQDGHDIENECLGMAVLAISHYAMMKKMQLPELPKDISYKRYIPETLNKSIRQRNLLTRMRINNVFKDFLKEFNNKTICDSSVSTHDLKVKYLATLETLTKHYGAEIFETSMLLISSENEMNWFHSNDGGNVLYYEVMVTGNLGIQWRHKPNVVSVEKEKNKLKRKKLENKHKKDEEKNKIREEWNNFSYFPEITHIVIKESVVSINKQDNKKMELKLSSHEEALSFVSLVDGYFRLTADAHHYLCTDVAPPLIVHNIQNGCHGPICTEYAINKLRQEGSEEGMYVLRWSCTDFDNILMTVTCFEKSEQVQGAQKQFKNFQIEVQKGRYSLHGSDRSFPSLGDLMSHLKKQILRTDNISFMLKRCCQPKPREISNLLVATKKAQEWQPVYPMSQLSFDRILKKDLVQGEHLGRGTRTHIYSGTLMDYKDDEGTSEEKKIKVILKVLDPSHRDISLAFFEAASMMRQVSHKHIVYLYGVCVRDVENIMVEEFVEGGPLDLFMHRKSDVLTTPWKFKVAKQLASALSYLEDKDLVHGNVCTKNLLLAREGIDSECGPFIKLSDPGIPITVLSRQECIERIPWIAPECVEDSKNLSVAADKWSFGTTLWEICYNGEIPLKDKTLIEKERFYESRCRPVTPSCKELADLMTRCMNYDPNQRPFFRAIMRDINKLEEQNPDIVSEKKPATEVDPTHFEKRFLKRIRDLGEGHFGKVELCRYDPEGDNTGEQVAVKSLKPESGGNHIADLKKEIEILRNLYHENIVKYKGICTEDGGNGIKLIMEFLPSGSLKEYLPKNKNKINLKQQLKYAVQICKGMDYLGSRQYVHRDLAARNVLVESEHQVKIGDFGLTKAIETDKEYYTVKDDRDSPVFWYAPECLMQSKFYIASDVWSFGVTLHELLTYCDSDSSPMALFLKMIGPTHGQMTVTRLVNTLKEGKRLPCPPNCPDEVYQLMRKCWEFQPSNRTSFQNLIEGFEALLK
MAP/microtubule affinity-regulating kinase 3 (Homo sapiens), sequence (P27448 whole entry, looked up): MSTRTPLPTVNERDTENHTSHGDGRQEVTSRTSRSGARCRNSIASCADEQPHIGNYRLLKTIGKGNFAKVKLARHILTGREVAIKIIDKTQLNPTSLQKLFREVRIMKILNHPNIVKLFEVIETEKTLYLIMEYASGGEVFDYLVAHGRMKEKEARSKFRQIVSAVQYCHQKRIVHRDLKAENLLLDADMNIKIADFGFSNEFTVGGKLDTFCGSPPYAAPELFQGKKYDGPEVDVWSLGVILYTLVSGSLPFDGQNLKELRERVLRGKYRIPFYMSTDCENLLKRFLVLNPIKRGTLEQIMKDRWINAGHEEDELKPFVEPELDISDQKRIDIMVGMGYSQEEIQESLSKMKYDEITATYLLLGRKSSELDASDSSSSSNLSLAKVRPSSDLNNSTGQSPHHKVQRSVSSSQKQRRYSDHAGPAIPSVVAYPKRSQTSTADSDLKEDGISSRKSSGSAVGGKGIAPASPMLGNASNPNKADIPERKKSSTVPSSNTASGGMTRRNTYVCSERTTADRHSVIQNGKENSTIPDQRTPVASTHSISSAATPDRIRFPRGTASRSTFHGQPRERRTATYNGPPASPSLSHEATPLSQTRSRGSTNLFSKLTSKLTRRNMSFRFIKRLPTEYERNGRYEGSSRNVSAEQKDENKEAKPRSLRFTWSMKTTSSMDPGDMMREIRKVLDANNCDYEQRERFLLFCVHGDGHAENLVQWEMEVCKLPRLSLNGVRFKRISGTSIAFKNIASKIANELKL
Phosphatidylinositol 4-kinase beta (Homo sapiens), sequence (Q9UBF8 2-816 limits assumed): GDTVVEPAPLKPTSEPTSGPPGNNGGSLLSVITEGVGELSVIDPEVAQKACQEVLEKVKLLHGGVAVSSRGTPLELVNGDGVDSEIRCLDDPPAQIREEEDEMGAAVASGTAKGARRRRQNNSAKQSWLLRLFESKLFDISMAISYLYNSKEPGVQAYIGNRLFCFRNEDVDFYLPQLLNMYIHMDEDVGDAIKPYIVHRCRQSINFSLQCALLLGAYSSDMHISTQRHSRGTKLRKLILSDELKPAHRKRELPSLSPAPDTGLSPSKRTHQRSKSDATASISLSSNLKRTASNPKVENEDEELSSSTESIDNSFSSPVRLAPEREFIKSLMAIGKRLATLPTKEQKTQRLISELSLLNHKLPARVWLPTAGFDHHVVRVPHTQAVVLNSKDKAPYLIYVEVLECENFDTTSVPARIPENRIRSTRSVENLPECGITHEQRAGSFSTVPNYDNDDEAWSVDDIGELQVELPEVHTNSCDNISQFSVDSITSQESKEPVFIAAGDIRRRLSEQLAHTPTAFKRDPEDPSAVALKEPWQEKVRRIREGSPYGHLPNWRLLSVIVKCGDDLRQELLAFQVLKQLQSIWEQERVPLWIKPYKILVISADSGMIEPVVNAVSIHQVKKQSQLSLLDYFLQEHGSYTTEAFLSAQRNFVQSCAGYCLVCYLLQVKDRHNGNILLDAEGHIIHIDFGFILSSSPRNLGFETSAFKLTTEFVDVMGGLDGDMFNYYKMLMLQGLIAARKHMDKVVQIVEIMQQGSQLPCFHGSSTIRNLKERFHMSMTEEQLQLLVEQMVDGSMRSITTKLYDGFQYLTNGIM
Aurora kinase B (Homo sapiens), sequence (Q96GD4 whole entry): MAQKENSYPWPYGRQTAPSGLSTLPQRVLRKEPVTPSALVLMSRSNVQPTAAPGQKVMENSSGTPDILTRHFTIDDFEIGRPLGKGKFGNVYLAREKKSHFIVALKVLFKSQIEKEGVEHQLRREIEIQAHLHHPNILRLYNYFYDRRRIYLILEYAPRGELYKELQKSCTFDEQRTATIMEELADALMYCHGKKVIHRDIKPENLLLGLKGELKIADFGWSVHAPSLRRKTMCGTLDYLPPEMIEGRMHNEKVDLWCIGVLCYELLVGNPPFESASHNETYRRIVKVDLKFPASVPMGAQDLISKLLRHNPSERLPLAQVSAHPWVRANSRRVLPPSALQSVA

Usually inhibition stands for the change of the read-out against control, counted positive when it falls. `CCN1CCN(Cc2ccc(NC(=O)c3ccc(C)c(/C=C/c4cnc5[nH]ccc5c4OC)c3)cc2C(F)(F)F)CC1`: the inhibition in assay [1] is 6.9%; in [2], -6.8%; in assay [3] it was 13.3%; in assay [4] it was 4.4%; in assay [5], 30.6%; in assay [6], 15.3%. Moreover, the inhibition in [7] is 24.6%; in assay [8], 11.4%; in [9], 5.7%; in assay [10] it was 80.5%; in assay [13], 66.6%; in [14], -4.5%. The inhibition in [15] was -0.4%; in assay [16], 30.2%; in assay [17] it was -4.1%; in assay [18], 25.1%; in assay [20] it was 32.5%; in assay [21], 20%. In addition, the inhibition at 5 µM in assay [11] is -15.2%. The inhibition at 0.05 µM in [12] was -27%; in assay [19], -14.4%.

With `CCN1CCN(Cc2ccc(NC(=O)c3ccc(C)c(Oc4ccnc5[nH]ccc45)c3)cc2C(F)(F)F)CC1`, the inhibition in assay [1] is 3.9%; in assay [2], -5.8%; in assay [3], 4.9%; in assay [4] it was -3.5%; in assay [5], 33.9%; in assay [6], 11.4%. Besides, the inhibition was 12.9% in assay [7]; -4.1% in [8]; 13% in assay [9]; 74.1% in assay [10]; 18.9% in assay [13]; 14.4% in assay [14]. In addition, the inhibition in [15] is -2.7%; in assay [16], 31.2%; in [17] it was 7.2%; in assay [18], -1.8%; in assay [20], 14.9%; in [21], 5.8%. Moreover, the inhibition at 5 µM in [11] was -45.5%. Also, the figures for the inhibition at 0.05 µM in assay [12] and in [19] were -7.2% and 18.9%, respectively.
